Screens (PubChem BioAssay)
Hits are enriched below; roughly 9.6% of the tested compounds scored in any of these assays.
b-catenin transl = modulators of beta-catenin nuclear translocation; HeLa beta-catenin nuclear translocation, immunofluorescence imaging; nuclear translocation activity, % at 5 µM; 190,000 compounds, 0.3% hits; AID 1665;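 active means nuclear translocation activity above 50% at 5 µM, with a well cell count of 50 or more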;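 further: per-cell ratio of nuclear to cytoplasmic median beta-catenin stain intensity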
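System: Human HeLa cells, endogenous beta-catenin | Compound dosing: 5 µM primary, 0.02–20 µM confirmation | Timing: 24 h compound exposure at 37°C, 5% CO2 | Measured by: Fluorescence imaging of beta-catenin antibody stain plus DAPI | Read-out basis: % activation of per-cell nuclear versus cytoplasmic median beta-catenin signal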
Ba/F3 V617F tox = loss of viability in JAK2V617F-driven Ba/F3 cells | Ba/F3 EpoR-JAK2V617F viability, ATP luminescence | inhibition, % at 5.6 µM | 220,000 compounds, 1.1% hits | AID 1446;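 active means inhibition above the campaign mean plus 3 SD over all tested compounds, cut at about 24% in these data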;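 further: cytokine-independent growth of Ba/F3 cells driven by EpoR plus mutant JAK2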
Lmaj promast = reduces viability of Leishmania major promastigotes. resazurin fluorescence viability. inhibition, % at 10 µM. 200,000 compounds, 9% hits. AID 1063; in the data active means inhibition above about 50%;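 further: promastigotes grown with compound for 44 hours at 28 °C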
MT stabilize HCS = microtubule stabilization, imaging screen | HeLa tubulin immunostaining HCS, 24 h; share of cells brighter than vehicle mean+2SD | % tubulin-high responders, % at 10 µM | 200,000 compounds, 0.83% hits | AID 2205;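 active means plate Z-score above 3 for both tubulin-high and condensed-nucleus cell shares, with cell loss under 80%, at 10 µM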;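 further: anti alpha tubulin signal scored within the nucleus-defined area of each cell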
BaF3 parental = counter-screen for JAK2V617F inhibitors: parental Ba/F3 viability inhibitors. AID 1486. inhibition, % at 5.6 µM. 220,000 compounds, 1.1% hits. CellTiter-Glo ATP luminescence;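 active means inhibition above a per-campaign cutoff, the mean inhibition of all tested compounds plus 3 SD, cut at about 27% in these data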
APP 5UTR inh = APP translation inhibition | SH-SY5Y APP 5'UTR-luciferase reporter, luminescence | 190,000 compounds, 0.82% hits | inhibition, % at 2 µM;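 active means inhibition above a set limit, derived from the sample mean plus 3 SD, cut at about 45% in these data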
Of the large screens only hits and unclear results are named; the others gave an inactive call.

O=C(CSCC(=O)NCc1ccco1)NCc1ccco1	none
COc1ccc(C(=O)OCCCN(C)C)cc1OC	Lmaj promast 58
Cc1noc(C)c1COc1cccc(C(=O)Nc2ccc3c(c2)OCO3)c1	MT stabilize HCS 16.9
CCOC(=O)Nc1ccc(S(=O)(=O)N2CCC(C)CC2)cc1	MT stabilize HCS 18.0
O=C(NC(=S)NC1CCCCCCCCCCC1)c1cccnc1	BaF3 parental 65 (no result: b-catenin transl)
O=C(/C=C/c1ccccc1)N1CCN(CC(O)COc2ccccc2)CC1 (centres undefined)	Lmaj promast 78
CN(CC/C=C1/c2ccccc2CSc2ccccc21)CCCO	Lmaj promast 56.0
O=c1[nH]c(C2CC2)nc2sc3c(c12)CCCC3	none
Cc1ccc(Nc2nnc(SCn3nnc4ccccc4c3=O)s2)cc1	Lmaj promast 69.2 (no result: b-catenin transl)
O=C(CSc1ccc(Cl)cc1Cl)N1CCC(c2nc3ccccc3s2)CC1	none (no result: b-catenin transl)
CCC(=O)NC(=S)Nc1ccc(NC(=O)COc2ccc([N+](=O)[O-])cc2)cc1	none
Cc1ccc(NC(=O)c2cccc(OCc3c(C)noc3C)c2)cc1S(=O)(=O)Nc1ccccc1Cl	Lmaj promast 82.9
Cc1c(CN2CCCC(CO)(Cc3cccc(Cl)c3)C2)cnn1C (centres undefined)	Lmaj promast 61
CN(C)CCNc1nc2c(c(=O)[nH]c(=O)n2C)n1CC(O)COc1ccc(Cl)cc1 (centres undefined)	none
Cc1cccnc1NC(=S)NC(=O)c1cccs1	none
Cc1nnn(C23CC4CC(CC(CC(=O)Nc5ccc(C)c(C)c5)(C4)C2)C3)n1	Lmaj promast 68
Clc1nc(-c2ccccn2)nc2scc(-c3ccccc3)c12	Lmaj promast 66
C=CCN1C(=O)N/C(=C/c2ccc(N3CCOCC3)o2)C1=O	Ba/F3 V617F tox 95, BaF3 parental 78, APP 5UTR inh 88
Cc1ccc(C(=O)NCC(=O)OCC(=O)Nc2ccccc2[N+](=O)[O-])cc1	none
CC(C)N1C(=O)S/C(=C/c2ccc(Sc3nc4ccccc4[nH]3)o2)C1=O	Lmaj promast 83.2
CCCc1nc(NCc2ccccc2)c(C#N)c2c1CCCC2	none
COc1ccccc1Nc1ccc(C(=O)NCc2cccs2)cn1	none
Cc1cccc(NC(=S)NCC23C=CC(O2)C2C(=O)N(c4ccc(Cl)cc4)C(=O)C23)c1 (centres undefined)	Lmaj promast 53 (no result: b-catenin transl)
COc1cc(C(=O)NNC(=S)NCc2ccco2)cc(OC)c1OC	BaF3 parental 90.3
CC(=O)c1cccc(NC(=O)N2CCCC2C(=O)Nc2cc(C)ccc2C)c1 (centres undefined)	none
CCOC(=O)C1=C(C)Nc2nc(SCC)nn2C1c1ccc(OC)cc1 (centres undefined)	none
O=C(CSc1ncnc2c1oc1ccccc12)Nc1nc2ccccc2s1	none
CC(C)(C)NC(=O)CSc1nc(-c2ccccc2)c(-c2ccccc2)[nH]1	MT stabilize HCS 15
COc1ccc(OC)c(S(=O)(=O)N2C(C)CCCC2C)c1 (centres undefined)	none
Cc1noc2ncnc(Oc3cc(Cl)ccc3Cl)c12	none
CCCNC(=O)Nc1cccc(NC(C)=O)c1	none (no result: Lmaj promast, MT stabilize HCS, APP 5UTR inh)
Cc1cc(NS(=O)(=O)c2ccccc2)c(C)c(Cl)c1O	none (no result: Ba/F3 V617F tox, Lmaj promast, MT stabilize HCS, BaF3 parental, APP 5UTR inh)
Cc1ccc(C(=O)C(c2ccccc2)N2Cc3ccccc3C2=N)cc1 (centres undefined)	Lmaj promast 99
O=C(Nc1c(F)cccc1F)c1cnc(N2CCN(c3ccccn3)CC2)c2ccccc12	Lmaj promast 79
COc1ccc(OCC(=O)NNC(=O)c2cccc(O)c2)cc1	none
Cc1ccc2nc(-c3ccncc3)cc(-c3ccccc3)c2c1	none
O=C(Cn1ccc(C(F)(F)F)n1)N/N=C/c1ccc2c(c1)OCO2	none
O=C(NC(Cc1ccccc1)c1ccc2c(c1)OCCCO2)c1ccc(F)cc1 (centres undefined)	none
O=C(NN1C(=O)c2ccccc2NC1c1ccc([N+](=O)[O-])o1)c1ccccc1 (centres undefined)	Lmaj promast 86
COc1ccc(OCCCN2CCCCCC2)cc1	Lmaj promast 99
COc1cc2c(cc1OC)CN(CC(=O)Nc1cccc(C)c1)CC2	none
O=C(O)/C=C/C(=O)NCCCc1ccccc1	none
CCNC(=O)NC(=O)C(C)Sc1nc2ccccc2n1CC(C)C (centres undefined)	none
CCCCCC(=O)N1CC2(CC(c3cccc(NC(=O)CC)c3)=NO2)C[C@H]1C(N)=O (some centres undefined)	none (no result: Ba/F3 V617F tox, Lmaj promast, MT stabilize HCS, BaF3 parental, APP 5UTR inh)
COC(=O)C(NC(=O)c1cccnc1Cl)C(C)C (centres undefined)	none (no result: Lmaj promast, MT stabilize HCS, APP 5UTR inh)
Fc1ccccc1Cc1noc(CN2CCN(C/C=C/c3ccccc3)CC2)n1	Lmaj promast 84.7
CC1CCN(Cc2nnnn2-c2ccc(Cl)cc2)CC1	none
CC(=O)Nc1ccccc1O	none
CCCn1c(SCC(=O)c2c(C)[nH]c(C)c2C(=O)OCC)nc2ccccc21	Lmaj promast 64 (no result: b-catenin transl)
CCN(CC)P(=O)(Nc1ccccc1Br)c1ccc(N(C)C)cc1NC(=O)c1ccco1 (centres undefined)	Lmaj promast 73.2
Cc1ccc2c(c1)Sc1c(ccc3ccccc13)N2	none (no result: Lmaj promast, MT stabilize HCS, APP 5UTR inh)
COC(=O)c1ccc2c(=O)n(CC3CCCO3)c(SCC(=O)Nc3ccc(OC)cc3OC)nc2c1 (centres undefined)	none (no result: Lmaj promast, MT stabilize HCS, APP 5UTR inh)
COc1ccccc1C(=O)NCC(=O)N/N=C/c1cn[nH]c1-c1ccccc1	none
O=C1C[C@@H](c2ccc(O[C@@H]3O[C@H](CO)[C@@H](O)[C@H](O)[C@H]3O)cc2)Oc2cc(O)ccc21	none (no result: b-catenin transl)
CN1CCN(c2ccccc2NC(=O)c2ccc(N3CCCC3)c([N+](=O)[O-])c2)CC1	Lmaj promast 65
CCN(CC)CC(O)Cn1c(-c2cccc(Cl)c2)nc2cc(C)c(C)cc21 (centres undefined)	none (no result: Lmaj promast, MT stabilize HCS, APP 5UTR inh)
CCCn1c(=O)[nH]c(=O)c2c1nc(-c1ccc3c(c1)OCCO3)n2CCN1CCOCC1	none
COCCNC(=S)N=Nc1c(O)[nH]c2ccc([N+](=O)[O-])cc12	none (no result: Lmaj promast, MT stabilize HCS, APP 5UTR inh)
CCCCCc1c(C)nc(N2CCOCC2)[nH]c1=O	none
Cc1nc(NC2=NCN(Cc3ccc4c(c3)OCO4)CN2)nc2ccccc12	none (no result: Ba/F3 V617F tox, Lmaj promast, MT stabilize HCS, BaF3 parental, APP 5UTR inh)
CCOC(=O)c1sc(NC(=O)CCN2CCN(CC)CC2)c(C(=O)OCC)c1C	Lmaj promast 100
Cc1cccc(S(=O)(=O)c2c(N)n(Cc3ccco3)c3nc4ccccc4nc23)c1	Lmaj promast 78
O=C(CCC(=O)N1CCN(S(=O)(=O)c2ccc3ccccc3c2)CC1)Nc1cc(Cl)cc(Cl)c1	Lmaj promast 63
CCn1c(CN2CCN(Cc3ccc(C)cc3)C(CCO)C2)nc2ccccc21 (centres undefined)	none
